Reference: publication PMC9472799 (Biomacromolecules, 2022)

Columns and labels:
Assay type in all cases: biochemical
[1] = molecular target: T1, sickle hemoglobin (HbS) (Homo sapiens, UniProt P68871+P69905, P68871:E7V); experiment: NMR binding
Summary of the method: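 HbS labelled at cysteine thiols with rhodamine red (donor) or Cy5 (acceptor) after TCEP reduction; free dye dialysed away. Donor and acceptor HbS mixed 1:5 at 25 μM. Incubated 2 h at room temperature with test compound at seven concentrations (0.1–1000 μM) or DMSO. Vacuum argon degassed 10 min to deoxygenate. Donor fluorescence lifetime read; FRET efficiency E = 1 − τDA/τD.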

[2] = molecular target: T1, sickle hemoglobin (HbS); experiment: DLS oligomer size and FLT-FRET with purified deoxy-HbS
[3] = molecular target: T1, sickle hemoglobin (HbS); experiment: FLT-FRET dose response and DLS

CN1C(=O)CCS(=O)(=O)C1c1ccc(Cl)cc1 (stereo not drawn) [chlormezanone]
IC50 [1]: > 100 µM

CC(C)n1nccc1-c1ncccc1COc1cccc(O)c1C=O [voxelotor]
DLS oligomer size and FLT-FRET with purified deoxy-HbS [2]: voxelotor (a compound that increases hemoglobin oxygen binding affinity), which dramatically reduced the mean oligomer size (Figure 1A)

COc1ccc(-c2ccc(=N)n(CCCC(=O)O)n2)cc1 [gabazine]
FLT-FRET dose response and DLS (100 μM) with purified deoxy-HbS [3]: all three compounds significantly decreased the oligomer size relative to control (and to the same extent as voxelotor)
